Assay results pooled from the literature.
Lines come from different studies, so protocols differ.
Cell line: Jurkat
Read-out: cell growth or viability

| SMILES | method | time | measurement | result |
| --- | --- | --- | --- | --- |
| O=C(/C=C/C=C/c1ccc2c(c1)OCO2)N1CCCCC1 | MTT | 48 h | IC50 | > 50 µg/mL |
| CCOC(=O)CCC1=CC2C=CC=CC1C2C1CCCCC1=O (centres unmarked) | flow cytometry |  | IC50 | 0.048 µM |
| CCCCCCCCCCCCNC(=S)NCCCC[C@H](NS(C)(=O)=O)C(=O)N[C@H](C)C(=O)N[C@@H](CCCNC(=N)N)C(=O)N1CCOCC1 | MTT | 72 h | EC50 | 35.5 to 64.4 µM |
| N#CCCC1=CC2C=CC=CC1C2C1CCCCC1=O (centres unmarked) | flow cytometry |  | IC50 | 0.075 µM |
| CCn1cc(-c2cccc(C(F)(F)F)c2)c2sc(C(=N)NC3CCS(=O)(=O)CC3)cc2c1=O |  | 7 days | EC50 | 3.64 µM |
| CCCCCCCCCCCCNC(=O)NCCCC[C@H](NS(C)(=O)=O)C(=O)N[C@H](C)C(=O)N[C@@H](CCCNC(=N)N)C(N)=O | MTT | 72 h | EC50 | 25.4 to 40.8 µM |
| CCCON(Cc1ccc(C(=O)NO)cc1)C(=O)Nc1ccc(N(C)C)cc1 | ATP luminescence | 72 h | IC50 | 5.22 µM |
| Cc1cc2c(cc1N1C(=O)c3cccc4c(CCCO)ccc(c34)C1=O)n(C)c(=O)n2C (racemic) | resazurin |  | GI50 | 3.9 µM |
| O=C1CCCCC1C1C2C=CC=CC1C(CCN1C(=O)c3ccccc3C1=O)=C2 (centres unmarked) | flow cytometry |  | IC50 | 0.026 µM |
| Cc1cc(=O)n(C)c2cc(N3C(=O)CC[C@H](NS(=O)(=O)CC(C)C)[C@H]3c3ccc(Cl)cc3)ccc12 |  | 7 days | EC50 | 10.5 µM |
| C[C@H](O)C(=O)CCCCCCC(=O)Nc1cccc(-c2cn(-c3ccccc3)nn2)c1 | thymidine uptake |  | IC50 | 2.84 µM |
